According to the M2OR odorant receptor database:

Experiments:
Conditions in all cases: stereoisomer not certain
OR10A2 (Homo sapiens) = OR10A2 (Homo sapiens) (UniProt Q9H208)
In short: (§1)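 Assay methods differ from source to source, frequently being transient luciferase assays in mammalian cell lines. For each receptor–molecule pair, the label responsive (active) applies when the original authors judged the measured signal statistically different from baseline, and non-responsive (inactive) applies otherwise.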

OR10A4 (Homo sapiens) = OR10A4 (Homo sapiens) (UniProt Q9H209)
Chain of OR10A4 (Homo sapiens) (Q9H209 whole entry): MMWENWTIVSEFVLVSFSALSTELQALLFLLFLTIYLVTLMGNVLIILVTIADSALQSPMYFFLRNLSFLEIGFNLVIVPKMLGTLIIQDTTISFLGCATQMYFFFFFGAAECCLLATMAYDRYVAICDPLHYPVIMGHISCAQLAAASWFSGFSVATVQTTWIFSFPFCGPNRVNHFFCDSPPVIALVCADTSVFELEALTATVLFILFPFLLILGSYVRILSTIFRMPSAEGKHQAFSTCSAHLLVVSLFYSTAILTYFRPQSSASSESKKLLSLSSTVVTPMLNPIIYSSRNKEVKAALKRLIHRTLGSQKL
In short: as §1

OR10A5 (Homo sapiens) = OR10A5 (Homo sapiens) (UniProt Q9H207)
Chain of OR10A5 (Homo sapiens) (Q9H207 whole entry): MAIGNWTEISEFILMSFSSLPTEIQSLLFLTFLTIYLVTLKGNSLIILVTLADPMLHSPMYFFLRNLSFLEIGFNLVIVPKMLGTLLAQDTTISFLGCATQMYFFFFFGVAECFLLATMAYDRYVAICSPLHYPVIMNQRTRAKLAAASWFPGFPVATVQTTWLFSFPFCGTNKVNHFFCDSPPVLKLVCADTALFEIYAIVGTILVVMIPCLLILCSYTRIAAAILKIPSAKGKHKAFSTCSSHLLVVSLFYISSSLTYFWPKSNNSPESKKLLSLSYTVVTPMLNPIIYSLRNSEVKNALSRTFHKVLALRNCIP
In short: as §1

OR10A6 (Homo sapiens) = OR10A6 (Homo sapiens) (UniProt Q8NH74)
Chain of OR10A6 (Homo sapiens) (Q8NH74 whole entry): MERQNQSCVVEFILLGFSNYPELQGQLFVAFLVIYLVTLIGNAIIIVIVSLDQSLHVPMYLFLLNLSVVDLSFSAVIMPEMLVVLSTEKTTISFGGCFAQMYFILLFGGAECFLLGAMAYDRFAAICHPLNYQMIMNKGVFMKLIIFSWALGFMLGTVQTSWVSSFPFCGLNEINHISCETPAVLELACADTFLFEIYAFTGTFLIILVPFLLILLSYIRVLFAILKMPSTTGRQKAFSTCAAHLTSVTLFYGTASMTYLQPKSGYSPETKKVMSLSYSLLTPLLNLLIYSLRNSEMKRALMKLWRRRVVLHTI
In short: as §1

OR10A7 (Homo sapiens) = OR10A7 (Homo sapiens) (UniProt Q8NGE5)
Chain of OR10A7 (Homo sapiens) (Q8NGE5 whole entry): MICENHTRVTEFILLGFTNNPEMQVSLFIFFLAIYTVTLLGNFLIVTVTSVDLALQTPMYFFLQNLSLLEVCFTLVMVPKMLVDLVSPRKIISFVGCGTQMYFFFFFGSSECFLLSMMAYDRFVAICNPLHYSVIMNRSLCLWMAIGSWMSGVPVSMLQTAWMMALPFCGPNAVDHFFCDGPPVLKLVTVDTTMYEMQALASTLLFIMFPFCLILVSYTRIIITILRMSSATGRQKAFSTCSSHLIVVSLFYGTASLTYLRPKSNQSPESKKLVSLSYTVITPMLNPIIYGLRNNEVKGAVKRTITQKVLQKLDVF
In short: as §1

OR10AC1 (Homo sapiens) = OR10AC1 (Homo sapiens) (UniProt Q8NH08)
Chain of OR10AC1 (Homo sapiens) (Q8NH08 whole entry): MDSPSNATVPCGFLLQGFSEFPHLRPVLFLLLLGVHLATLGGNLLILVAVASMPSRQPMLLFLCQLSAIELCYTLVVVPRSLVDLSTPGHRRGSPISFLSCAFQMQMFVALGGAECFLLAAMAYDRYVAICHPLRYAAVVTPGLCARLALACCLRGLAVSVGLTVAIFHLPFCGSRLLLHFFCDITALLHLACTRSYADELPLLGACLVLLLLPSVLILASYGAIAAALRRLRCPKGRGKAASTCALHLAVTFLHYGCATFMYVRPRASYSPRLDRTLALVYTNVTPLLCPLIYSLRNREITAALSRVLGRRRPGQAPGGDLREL
In short: as §1

OR10AD1 (Homo sapiens) = OR10AD1 (Homo sapiens) (UniProt Q8NGE0)
Chain of OR10AD1 (Homo sapiens) (Q8NGE0 whole entry): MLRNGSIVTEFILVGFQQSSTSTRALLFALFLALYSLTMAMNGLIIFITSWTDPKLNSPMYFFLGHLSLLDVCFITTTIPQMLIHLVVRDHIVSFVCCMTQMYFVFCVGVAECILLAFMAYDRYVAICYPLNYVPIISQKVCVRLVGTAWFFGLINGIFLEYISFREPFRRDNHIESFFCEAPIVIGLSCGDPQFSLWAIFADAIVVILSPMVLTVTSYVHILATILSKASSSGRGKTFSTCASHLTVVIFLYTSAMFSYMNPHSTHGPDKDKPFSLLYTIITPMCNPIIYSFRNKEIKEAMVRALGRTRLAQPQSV
In short: as §1

OR10AG1 (Homo sapiens) = OR10AG1 (Homo sapiens) (UniProt Q8NH19)
Chain of OR10AG1 (Homo sapiens) (Q8NH19 whole entry): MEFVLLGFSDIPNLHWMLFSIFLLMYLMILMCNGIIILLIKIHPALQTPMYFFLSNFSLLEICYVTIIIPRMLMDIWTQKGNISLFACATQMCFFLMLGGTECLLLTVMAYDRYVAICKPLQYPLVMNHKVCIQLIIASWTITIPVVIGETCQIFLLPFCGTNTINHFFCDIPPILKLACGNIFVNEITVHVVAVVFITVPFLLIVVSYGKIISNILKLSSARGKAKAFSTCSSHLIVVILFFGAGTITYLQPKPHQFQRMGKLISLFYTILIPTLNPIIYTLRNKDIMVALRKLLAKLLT
In short: as §1

OR10C1 (Homo sapiens) = OR10C1 (Homo sapiens) (UniProt Q96KK4)
Chain of OR10C1 (Homo sapiens) (Q96KK4 whole entry): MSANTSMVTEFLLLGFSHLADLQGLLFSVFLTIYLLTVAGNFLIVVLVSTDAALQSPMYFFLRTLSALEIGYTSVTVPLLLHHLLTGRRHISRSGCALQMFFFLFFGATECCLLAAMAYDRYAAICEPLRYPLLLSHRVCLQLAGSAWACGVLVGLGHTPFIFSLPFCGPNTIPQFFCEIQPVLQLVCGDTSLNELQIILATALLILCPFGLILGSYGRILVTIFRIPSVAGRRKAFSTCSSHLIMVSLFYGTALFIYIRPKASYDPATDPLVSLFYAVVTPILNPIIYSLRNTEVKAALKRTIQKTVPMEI
In short: as §1

OR10A3 (Homo sapiens) = OR10A3 (Homo sapiens) (UniProt P58181)
Chain of OR10A3 (Homo sapiens) (P58181 whole entry): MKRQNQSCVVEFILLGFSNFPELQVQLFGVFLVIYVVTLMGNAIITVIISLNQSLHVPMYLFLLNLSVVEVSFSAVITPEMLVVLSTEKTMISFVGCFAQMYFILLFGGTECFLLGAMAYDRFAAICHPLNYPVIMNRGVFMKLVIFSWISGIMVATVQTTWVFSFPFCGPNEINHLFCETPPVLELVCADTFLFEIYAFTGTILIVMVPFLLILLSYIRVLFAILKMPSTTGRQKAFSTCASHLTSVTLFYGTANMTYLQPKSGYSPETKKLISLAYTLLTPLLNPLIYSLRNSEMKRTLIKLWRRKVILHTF
In short: as §1

Measured: odorant receptor agonist call

Chain of OR10A2 (Homo sapiens) (Q9H208 whole entry): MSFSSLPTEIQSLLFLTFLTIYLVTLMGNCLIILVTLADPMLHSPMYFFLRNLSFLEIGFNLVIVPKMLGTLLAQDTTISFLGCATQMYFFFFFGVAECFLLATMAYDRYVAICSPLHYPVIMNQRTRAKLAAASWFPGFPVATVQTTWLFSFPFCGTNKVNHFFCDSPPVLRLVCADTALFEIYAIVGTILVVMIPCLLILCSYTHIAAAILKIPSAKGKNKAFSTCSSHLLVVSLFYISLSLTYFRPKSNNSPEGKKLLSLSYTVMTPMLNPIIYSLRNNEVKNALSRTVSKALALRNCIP

Cc1c([N+](=O)[O-])c(C)c([N+](=O)[O-])c(C(C)(C)C)c1[N+](=O)[O-]
not listed: OR10A3 (Homo sapiens)
inactive: all other assays above

C=CCOC(=O)Cc1ccccc1
not listed: OR10AC1 (Homo sapiens)
inactive: all other assays above
